13 molecules from ChEMBL document CHEMBL3259768, “Structure-activity relationships for vitamin D3-based aromatic a-ring analogues as hedgehog pathway inhibitors” (J Med Chem, 2014) can be followed below.

Tested on in one assay: not listed separately
As to the kind of experiment: Inhibition of hedgehog signaling pathway-mediated GLI1 mRNA expression in mouse C3H10T1/2 cells assessed as residual activity at 5 uM after 24 hrs by RT-PCR analysis relative to 20alpha-hydroxycholesterol/22(S)-hydroxycholesterol. In kind it is cell-based. The settings on record: C3H 10T1/2. Put shortly:
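C3H10T1/2 cells co-treated with analogue and the oxysterol Hh activators 20α-hydroxycholesterol plus 22(S)-hydroxycholesterol (5 μM each) for 24 h. Gli1 mRNA measured by qPCR as % of OHC-only control (100%). Analogue at 5 μM, or at 0.5 μM where stated.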
With `CC(C)CCC[C@@H](C)[C@H]1CC[C@H]2[C@@H](OC(=O)c3ccc4ccccc4c3)CCC[C@]12C`, the Activity stood at 77.4%.
Take `CC(C)CCC[C@@H](C)[C@H]1CC[C@H]2[C@@H](OC(=O)c3ccc(N(C)C)cc3)CCC[C@]12C`: the Activity came to 107%.
With `CC(C)CCC[C@@H](C)[C@H]1CC[C@H]2[C@@H](OC(=O)c3ccc(Cl)cc3)CCC[C@]12C`, the Activity turned out to be 77.7%.
Still for that read-out and setting: as for `CC(C)CCC[C@@H](C)[C@H]1CC[C@H]2[C@@H](O)CCC[C@]12C`, the figure is 46.4%; as for `CC(C)CCC[C@@H](C)[C@H]1CC[C@H]2[C@@H](OC(=O)c3ccncc3)CCC[C@]12C`, 51.1%.
As for `CC(C)CCC[C@@H](C)[C@H]1CC[C@H]2[C@@H](OC(=O)c3ccco3)CCC[C@]12C`, the Activity was found to be 95%.
In the case of `CC(C)CCC[C@@H](C)[C@H]1CC[C@H]2[C@@H](OC(=O)c3ccccc3O)CCC[C@]12C`, the Activity is 115%.
Same read-out and setting: the same measure for `CC(C)CCC[C@@H](C)[C@H]1CC[C@H]2[C@@H](OC(=O)c3ccc4cc(O)ccc4c3)CCC[C@]12C`: 91.9%; for `CC(C)CCC[C@@H](C)[C@H]1CC[C@H]2[C@@H](OC(=O)c3cc4ccccc4[nH]3)CCC[C@]12C`: 84.5%.
As for `CC(C)CCC[C@@H](C)[C@H]1CC[C@H]2[C@@H](OC(=O)c3cccc4ccccc34)CCC[C@]12C`, the Activity was found to be 82.3%.
Still for that read-out and setting: as for `CC(C)CCC[C@@H](C)[C@H]1CC[C@H]2[C@@H](OC(=O)c3cccnc3O)CCC[C@]12C`, the figure is 23%; as for `CC(C)CCC[C@@H](C)[C@H]1CC[C@H]2[C@@H](OC(=O)c3ccsc3)CCC[C@]12C`, 109%.
Still for that read-out and setting: as for `COc1ccccc1C(=O)O[C@H]1CCC[C@]2(C)[C@@H]([C@H](C)CCCC(C)C)CC[C@@H]12`, the figure is 98%.

For another assay, the target named is T1, Vitamin D3 receptor (Mus musculus) (UniProt P48281).
T1 sequence (whole entry): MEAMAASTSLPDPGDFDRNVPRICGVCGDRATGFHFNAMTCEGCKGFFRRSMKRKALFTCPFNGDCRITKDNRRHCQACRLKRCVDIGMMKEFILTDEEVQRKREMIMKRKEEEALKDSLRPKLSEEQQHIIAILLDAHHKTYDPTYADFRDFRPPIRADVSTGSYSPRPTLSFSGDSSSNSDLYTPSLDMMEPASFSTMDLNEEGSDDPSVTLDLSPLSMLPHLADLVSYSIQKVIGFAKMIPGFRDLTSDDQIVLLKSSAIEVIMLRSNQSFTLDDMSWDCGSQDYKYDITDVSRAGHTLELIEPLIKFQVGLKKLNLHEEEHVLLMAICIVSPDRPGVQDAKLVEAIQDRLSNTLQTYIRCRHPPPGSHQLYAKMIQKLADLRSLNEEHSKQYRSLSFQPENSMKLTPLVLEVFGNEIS
The assay can be described thus: Activation of VDR in mouse C3H10T1/2 cells assessed as upregulation of CYP24A1 mRNA expression at 5 uM after 24 hrs by RT-PCR analysis relative to DMSO-treated control. It counts as cell-based. The conditions noted are these: C3H 10T1/2. In outline:
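Cyp24A1 mRNA read by qPCR after 24 h exposure at 5 μM. Up-regulation normalized to DMSO control, set to 1.0.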
Regarding `CC(C)CCC[C@@H](C)[C@H]1CC[C@H]2[C@@H](OC(=O)c3ccc4ccccc4c3)CCC[C@]12C`, the fold change (FC) amounted to 3.
The same measure, in the same setting: as for `CC(C)CCC[C@@H](C)[C@H]1CC[C@H]2[C@@H](OC(=O)c3ccc(N(C)C)cc3)CCC[C@]12C`, the figure is 1.4.
Turning to `CC(C)CCC[C@@H](C)[C@H]1CC[C@H]2[C@@H](OC(=O)c3ccc(Cl)cc3)CCC[C@]12C`, the fold change (FC) was 0.8.
Same read-out and setting: the same measure for `CC(C)CCC[C@@H](C)[C@H]1CC[C@H]2[C@@H](O)CCC[C@]12C`: 3.6.
Regarding `CC(C)CCC[C@@H](C)[C@H]1CC[C@H]2[C@@H](OC(=O)c3ccncc3)CCC[C@]12C`, the fold change (FC) is 14.7.
Same read-out and setting: the same measure for `CC(C)CCC[C@@H](C)[C@H]1CC[C@H]2[C@@H](OC(=O)c3ccco3)CCC[C@]12C`: 1.7; for `CC(C)CCC[C@@H](C)[C@H]1CC[C@H]2[C@@H](OC(=O)c3ccccc3O)CCC[C@]12C`: 1.2; for `CC(C)CCC[C@@H](C)[C@H]1CC[C@H]2[C@@H](OC(=O)c3ccc4cc(O)ccc4c3)CCC[C@]12C`: 0.8.
Still for that read-out and setting: the same measure for `CC(C)CCC[C@@H](C)[C@H]1CC[C@H]2[C@@H](OC(=O)c3cc4ccccc4[nH]3)CCC[C@]12C`: 2.7; for `CC(C)CCC[C@@H](C)[C@H]1CC[C@H]2[C@@H](OC(=O)c3cccc4ccccc34)CCC[C@]12C`: 2.7.
As to `CC(C)CCC[C@@H](C)[C@H]1CC[C@H]2[C@@H](OC(=O)c3cccnc3O)CCC[C@]12C`, the fold change (FC) turned out to be 7.5.
Regarding `CC(C)CCC[C@@H](C)[C@H]1CC[C@H]2[C@@H](OC(=O)c3ccsc3)CCC[C@]12C`, the fold change (FC) stood at 1.3.
Consider `COc1ccccc1C(=O)O[C@H]1CCC[C@]2(C)[C@@H]([C@H](C)CCCC(C)C)CC[C@@H]12`, for which the fold change (FC) amounted to 0.9.
